Results pooled from the literature.
Lines come from different studies, so protocols differ.
Target: Dual specificity tyrosine-phosphorylation-regulated kinase 1A (DYRK1A, Homo sapiens, UniProt Q13627)

With `CN(CCCC(F)(F)F)c1nccc(-c2cnn3ncccc23)n1` the remaining binding was 35% (binding; 1 µM).
With `Cc1c(C(=O)O)cc(-c2ccc(C3CCNCC3)cc2)c2ccc(-c3ccc(C(F)(F)F)cc3)cc12` the remaining binding was 100% (cell-free assay; competition with immobilised ligand; 1 µM).
`C[C@@H](c1ccc(-n2cnc3c(N)ncnc32)cc1)N1CCc2nn(C)c(Cc3ccccc3)c2C1=O` has a remaining binding of 80% (binding; competition with immobilised ligand; 0.1 µM).
With `CCOCCn1cc(C(=O)Nc2ccc(-n3nc(-c4cccnc4)cc3C(F)(F)F)cn2)ccc1=O` the remaining binding was 77% (cell-free assay; competition with immobilised ligand; 1 µM).
With `O=C(Nc1c[nH]nc1C(=O)NC1CCNCC1)c1cc(F)cc(F)c1` the remaining binding was 19% (binding; competition with immobilised ligand; 1 µM).
For `O=C(c1ccc(Nc2ncc(Cl)c(-c3cc4ccccc4s3)n2)cc1)N1CCC(N2CCCC2)CC1`, the remaining binding was 11% (binding; competition with immobilised ligand; 1 µM).
`CN([C@@H]1CCc2c(CC(=O)O)c3ccccc3n2C1)S(=O)(=O)c1ccc(F)cc1` gave a remaining binding of 69% (cell-free assay; competition with immobilised ligand; 1 µM).
The remaining binding of `CCN1CCN(Cc2ccc(C(=O)Nc3ccc(C)c(Oc4ccc5c(c4)CC(=O)N5)c3)cc2C(F)(F)F)CC1` is reported as 96% (binding; competition with immobilised ligand; 1 µM).
With `CNC(=O)[C@@H]1CC[C@@H](n2c(-c3ccc4cnccc4c3)nc3ccc(C(=O)NCc4cccc(C(N)=O)c4)cc32)C1` the remaining binding was 100% (binding; competition with immobilised ligand; 1 µM).
The remaining binding of `O=C(c1ccc(Nc2ncc(Cl)c(-c3ccc(Cl)s3)n2)cc1)N1CCC(N2CCCC2)CC1` is reported as 1.8% (binding; competition with immobilised ligand; 1 µM).
With `COc1cnc(Nc2cccc(S(N)(=O)=O)c2)nc1N1CCN(c2ccccc2)C(=O)C1` the remaining binding was 91% (binding; competition with immobilised ligand; 1 µM).
`Nc1ncc2c(n1)-c1c([nH]c3ccc(C#CC4CC4)cc13)CCCC2` gave a remaining binding of 100% (binding; competition with immobilised ligand; 1 µM).
`O=C(NCCCN1CCOCC1)c1ccc(Nc2nccc(-c3cc4ccccc4s3)n2)cc1` gave a remaining binding of 41% (binding; competition with immobilised ligand; 1 µM).
For `O=C(NC[C@@H]1[C@H]2CN(C(=O)OCc3cc(C(F)(F)F)cc(C(F)(F)F)c3)C[C@@H]12)c1ccc2[nH]nnc2c1`, the remaining binding was 86% (cell-free assay; competition with immobilised ligand; 1 µM).
